Results taken from ChEMBL document CHEMBL1799922, “Synthesis and antimycobacterial activity of prodrugs of indeno[2,1-c]quinoline derivatives” (Eur J Med Chem, 2011).
≈ marks a conversion by molar mass, not a printed value. Calls of active or inactive are those of the source. The rule behind the calls is not given here.

Tested on: Mycobacterium tuberculosis
Test: Antimicrobial activity against Mycobacterium tuberculosis H37Rv ATCC 27294 after 16 to 24 hrs by microplate alamar blue assay
Format: functional
Settings: not given
Outline: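 M. tuberculosis H37Rv inoculum 2×10^5 cfu/mL (100 µL) added to twofold dilutions in Middlebrook 7H12 medium; final test range 128 µM to 0.5 µM from 12.8 mM DMSO stocks. Incubated 37 °C; day 7 Tween 80 plus Alamar Blue added, further 16-24 h at 37 °C. Fluorescence ex 530/em 590 nm; MIC = lowest concentration giving >90% fluorescence reduction versus replicate bacteria-only controls. Rifampin, isoniazid controls.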

Question: With CCCCC(=O)O/N=C1\c2ccccc2-c2c1c(N1CCN(c3ccccn3)CC1)nc1ccc(Br)cc21 as the molecule, how does the MIC read?
Answer: inactive

Question: For COc1nc2ccc(Br)cc2cc1[C@@H](c1ccccc1)[C@@](O)(CCN(C)C)c1cccc2ccccc12 [BEDAQUILINE], which MIC is on record?
Answer: 0.06 µg/mL (≈ 0.108 µM)

Question: For CCCCCCCCCCCCCCC(=O)OC1(C)c2ccccc2-c2c1c(-n1ccnc1)nc1ccc(Br)cc21 (centres undefined), which MIC is on record?
Answer: inactive

Question: With CC(C)C[C@H](NC(=O)OC(C)(C)C)C(=O)O/N=C1\c2ccccc2-c2c1c(N1CCN(c3ccccn3)CC1)nc1ccc(Br)cc21 as the molecule, how does the MIC read?
Answer: inactive

Question: With CCC(=O)OC1(C)c2ccccc2-c2c1c(-n1ccnc1)nc1ccc(Br)cc21 (centres undefined) as the molecule, how does the MIC read?
Answer: inactive

Question: For CCCC(=O)O/N=C1\c2ccccc2-c2c1c(N1CCN(c3ccccn3)CC1)nc1ccc(Br)cc21, which MIC is on record?
Answer: inactive

Question: Which MIC does the source give for CCCCCCCCCCCCCCC(=O)O/N=C1\c2ccccc2-c2c1c(N1CCN(c3ccccn3)CC1)nc1ccc(Br)cc21 here?
Answer: inactive

Question: For O/N=C1\c2ccccc2-c2c1c(-n1ccnc1)nc1ccc(Br)cc21, which MIC is on record?
Answer: < 0.39 µg/mL

Question: Which MIC does the source give for CCCCCCCCCCCCCC(=O)OC1(C)c2ccccc2-c2c1c(-n1ccnc1)nc1ccc(Br)cc21 (centres undefined) here?
Answer: inactive

Question: Which MIC does the source give for CN(C)C(=O)O/N=C1\c2ccccc2-c2c1c(N1CCN(c3ccccn3)CC1)nc1ccc(Br)cc21 here?
Answer: 1.56 µg/mL (≈ 2.8 µM)

Question: For CCCCCCCCCC(=O)O/N=C1\c2ccccc2-c2c1c(N1CCN(c3ccccn3)CC1)nc1ccc(Br)cc21, which MIC is on record?
Answer: inactive

Question: With CC(C)(C)OC(=O)NC1(C(=O)O/N=C2\c3ccccc3-c3c2c(N2CCN(c4ccccn4)CC2)nc2ccc(Br)cc32)CCCC1 as the molecule, how does the MIC read?
Answer: inactive

Question: For CC(C)C[C@H](NC(=O)OCC1c2ccccc2-c2ccccc21)C(=O)O/N=C1\c2ccccc2-c2c1c(N1CCN(c3ccccn3)CC1)nc1ccc(Br)cc21, which MIC is on record?
Answer: inactive

Question: For O/N=C1\c2ccccc2-c2c1c(N1CCN(c3ccccn3)CC1)nc1ccc(Br)cc21, which MIC is on record?
Answer: 6.25 µg/mL (≈ 12.9 µM)

Question: With CN(C)C(=O)O/N=C1\c2ccccc2-c2c1c(-n1ccnc1)nc1ccc(Br)cc21 as the molecule, how does the MIC read?
Answer: 0.27 µg/mL (≈ 0.584 µM)

Question: With O=C(O/N=C1\c2ccccc2-c2c1c(N1CCN(c3ccccn3)CC1)nc1ccc(Br)cc21)C1CC1 as the molecule, how does the MIC read?
Answer: inactive

Tested on: not listed separately
Test: Cytotoxicity against human U937 cells assessed as cell viability at 1.25 ug/ml after 72 hrs by MTT assay
Format: cell-based, U-937
Settings: read-out: Activity
Outline: (§1)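 U937 human monocytic cells plated at 1 × 10^5 cells/mL and allowed to adhere for 1 h at 37 °C in 5% CO2. Non-adherent cells were washed off with RPMI 1640. Adherent cells were exposed to compound in triplicate, with medium alone as the live control and 3% Tween 20 as the dead control. MTT (5 mg/mL in PBS) was then added for 3 h at 37 °C. Formazan was dissolved in 0.4 M HCl/isopropanol and absorbance read at 600 nm. Results are expressed as % cell viability.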

Question: With O/N=C1\c2ccccc2-c2c1c(-n1ccnc1)nc1ccc(Br)cc21 as the molecule, how does the viability at 72 h, 1.25 ug/ml read?
Answer: 100%

Question: With CN(C)C(=O)O/N=C1\c2ccccc2-c2c1c(N1CCN(c3ccccn3)CC1)nc1ccc(Br)cc21 as the molecule, how does the viability at 72 h, 1.25 ug/ml read?
Answer: 100%

Question: Which viability at 72 h, 1.25 ug/ml does the source give for O/N=C1\c2ccccc2-c2c1c(N1CCN(c3ccccn3)CC1)nc1ccc(Br)cc21 here?
Answer: 100%

Question: With CN(C)C(=O)O/N=C1\c2ccccc2-c2c1c(-n1ccnc1)nc1ccc(Br)cc21 as the molecule, how does the viability at 72 h, 1.25 ug/ml read?
Answer: 77%

Tested on: not listed separately
Test: Cytotoxicity against human U937 cells assessed as cell viability at 5 ug/ml after 72 hrs by MTT assay
Format: cell-based, U-937
Settings: read-out: Activity
Outline: as §1

Question: For O/N=C1\c2ccccc2-c2c1c(-n1ccnc1)nc1ccc(Br)cc21, which viability at 72 h, 5 ug/ml is on record?
Answer: 91%

Question: With CN(C)C(=O)O/N=C1\c2ccccc2-c2c1c(N1CCN(c3ccccn3)CC1)nc1ccc(Br)cc21 as the molecule, how does the viability at 72 h, 5 ug/ml read?
Answer: 100%

Question: With O/N=C1\c2ccccc2-c2c1c(N1CCN(c3ccccn3)CC1)nc1ccc(Br)cc21 as the molecule, how does the viability at 72 h, 5 ug/ml read?
Answer: 100%

Question: With CN(C)C(=O)O/N=C1\c2ccccc2-c2c1c(-n1ccnc1)nc1ccc(Br)cc21 as the molecule, how does the viability at 72 h, 5 ug/ml read?
Answer: 82%

Tested on: not listed separately
Test: Cytotoxicity against human U937 cells assessed as cell viability at 10 ug/ml after 72 hrs by MTT assay
Format: cell-based, U-937
Settings: read-out: Activity
Outline: as §1

Question: For O/N=C1\c2ccccc2-c2c1c(-n1ccnc1)nc1ccc(Br)cc21, which viability at 72 h, 10 ug/ml is on record?
Answer: 77%

Question: With CN(C)C(=O)O/N=C1\c2ccccc2-c2c1c(N1CCN(c3ccccn3)CC1)nc1ccc(Br)cc21 as the molecule, how does the viability at 72 h, 10 ug/ml read?
Answer: 68%

Question: Which viability at 72 h, 10 ug/ml does the source give for O/N=C1\c2ccccc2-c2c1c(N1CCN(c3ccccn3)CC1)nc1ccc(Br)cc21 here?
Answer: 56%

Question: For CN(C)C(=O)O/N=C1\c2ccccc2-c2c1c(-n1ccnc1)nc1ccc(Br)cc21, which viability at 72 h, 10 ug/ml is on record?
Answer: 61%

Tested on: not listed separately
Test: Cytotoxicity against human U937 cells assessed as cell viability at 20 ug/ml after 72 hrs by MTT assay
Format: cell-based, U-937
Settings: read-out: Activity
Outline: as §1

Question: For O/N=C1\c2ccccc2-c2c1c(-n1ccnc1)nc1ccc(Br)cc21, which viability at 72 h, 20 ug/ml is on record?
Answer: 77%

Question: Which viability at 72 h, 20 ug/ml does the source give for CN(C)C(=O)O/N=C1\c2ccccc2-c2c1c(N1CCN(c3ccccn3)CC1)nc1ccc(Br)cc21 here?
Answer: 47%

Question: For O/N=C1\c2ccccc2-c2c1c(N1CCN(c3ccccn3)CC1)nc1ccc(Br)cc21, which viability at 72 h, 20 ug/ml is on record?
Answer: 49%

Question: Which viability at 72 h, 20 ug/ml does the source give for CN(C)C(=O)O/N=C1\c2ccccc2-c2c1c(-n1ccnc1)nc1ccc(Br)cc21 here?
Answer: 50%

Tested on: Serum
Test: Stability of the compound in 80% human blood serum assessed as hydrolysis to 2-bromo-6-(1H-imidazol-1-yl)-7H-indeno[2,1-c]quinolin-7-one oxime at 1 mg after 24 hrs at 37 degC by LC-MS analysis
Format: ADME, cell-free
Settings: not given
Outline: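 Enzymatic hydrolysis: 1 mg prodrug dissolved in 1 mL ethanol, then 200 µL preheated human blood serum diluted to 80% with 0.16 M phosphate buffer (pH 7.4) was added. Samples were kept at 37 °C (24 h) and centrifuged 10 min at 10,000 rpm. Remaining prodrug in the supernatant was monitored by TLC and LC-MS. t1/2 is the time to 50% hydrolysis.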

Question: Which Activity does the source give for CN(C)C(=O)O/N=C1\c2ccccc2-c2c1c(N1CCN(c3ccccn3)CC1)nc1ccc(Br)cc21 here?
Answer: Not Active

Question: With CN(C)C(=O)O/N=C1\c2ccccc2-c2c1c(-n1ccnc1)nc1ccc(Br)cc21 as the molecule, how does the Activity read?
Answer: Not Active

Tested on: not listed separately
Test: Stability of the compound in 10% aqueous ammonia buffer at pH 8 assessed as hydrolysis to 2-bromo-6-(1H-imidazol-1-yl)-7H-indeno[2,1-c]quinolin-7-one oxime at 1 mg at 37 degC by LC-MS analysis
Format: physicochemical
Settings: not given
Outline: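 Chemical hydrolysis: 1 mg prodrug dissolved in 1 mL of 10% aqueous ammonia in methanol (pH 8) and held in a thermostatted water bath at 37 °C, up to 24 h. Conversion to the parent oxime was followed by TLC and LC-MS. t1/2 is the time to 50% hydrolysis.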

Question: With CN(C)C(=O)O/N=C1\c2ccccc2-c2c1c(N1CCN(c3ccccn3)CC1)nc1ccc(Br)cc21 as the molecule, how does the Activity read?
Answer: Not Active

Question: With CN(C)C(=O)O/N=C1\c2ccccc2-c2c1c(-n1ccnc1)nc1ccc(Br)cc21 as the molecule, how does the Activity read?
Answer: Not Active

Tested on: not listed separately
Test: Octanol-water partition coefficient, log P of the compound at pH 7.4 at room temperature by UV spectrophotometric analysis
Format: physicochemical
Settings: not given
Outline: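 Shake-flask method at room temperature: 1-octanol and phosphate buffer (pH 7.4) were pre-saturated by shaking for 24 h. Compound at 10^-4 M in equal volumes of both phases was shaken vigorously for 1 h, left to stand 15 min, then centrifuged 10 min at 10,000 rpm. UV absorbance of each phase was read at 280 nm against blanks, and P was taken as the octanol/water absorbance ratio.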

Question: For O/N=C1\c2ccccc2-c2c1c(-n1ccnc1)nc1ccc(Br)cc21, which logD is on record?
Answer: 0.2

Question: For CN(C)C(=O)O/N=C1\c2ccccc2-c2c1c(N1CCN(c3ccccn3)CC1)nc1ccc(Br)cc21, which logD is on record?
Answer: 2.3

Question: With O/N=C1\c2ccccc2-c2c1c(N1CCN(c3ccccn3)CC1)nc1ccc(Br)cc21 as the molecule, how does the logD read?
Answer: 3.3

Question: Which logD does the source give for CN(C)C(=O)O/N=C1\c2ccccc2-c2c1c(-n1ccnc1)nc1ccc(Br)cc21 here?
Answer: 1.1

Tested on: not listed separately
Test: Selectivity index, ratio CC50 for human U937 cells to MIC for Mycobacterium tuberculosis H37Rv ATCC 27294
Format: functional, U-937
Settings: not given

Question: Which “Selectivity Index” value does the source give for O/N=C1\c2ccccc2-c2c1c(-n1ccnc1)nc1ccc(Br)cc21 here?
Answer: >5

Question: With CN(C)C(=O)O/N=C1\c2ccccc2-c2c1c(N1CCN(c3ccccn3)CC1)nc1ccc(Br)cc21 as the molecule, how does the “Selectivity Index” value read?
Answer: 88

Question: With O/N=C1\c2ccccc2-c2c1c(N1CCN(c3ccccn3)CC1)nc1ccc(Br)cc21 as the molecule, how does the “Selectivity Index” value read?
Answer: 71

Question: With CN(C)C(=O)O/N=C1\c2ccccc2-c2c1c(-n1ccnc1)nc1ccc(Br)cc21 as the molecule, how does the “Selectivity Index” value read?
Answer: 49
